Experimental data pooled from the literature.
Protocols differ between the studies behind these lines.
Target: Serine/threonine-protein kinase N2 (PKN2, Homo sapiens, UniProt Q16513)

SMILES | effect on | action | technique | tested at | quantity | value
C1=C/COCc2cc(ccc2OCCN2CCCC2)Nc2nccc(n2)-c2cccc(c2)COC/1 | binding | – | – | 0.1 µM | remaining binding | 100%
C=CC(=O)N1CCC([C@@H]2CCNc3c(C(N)=O)c(-c4ccc(Oc5ccccc5)cc4)nn32)CC1 | enzyme activity | inhibitor | – | 1 µM | inhibition | 24%
Cc1ccc(NC(=O)c2ccnc(C(F)(F)F)c2)cc1-c1cc(OCCO)nc(N2CCOCC2)c1 | binding | – | – | 1 µM | remaining binding | 89%
CC(C)S(=O)(=O)c1ccc2nccc(Nc3ccc4sc(C5CCCC5)nc4c3)c2c1 | enzyme activity | inhibitor | – | 1 µM | activity vs control | 116%
CN1CCN(C(=O)c2ccc(NC(=O)Nc3ccc(N(C)c4ccnc(Nc5ccc(CS(C)(=O)=O)cc5)n4)cc3)cc2)CC1 | binding | – | – | 1 µM | remaining binding | 100%
CCCCC(=O)Nc1ccc(-c2ccc3ncn(CCC)c(=O)c3c2)cn1 | binding | – | competition with immobilised ligand | 0.5 µM | remaining binding | 87%
Cc1cc(O)c(-c2ccc([C@@H](C)CN(C)C)cc2)c2c1[nH]c(=O)c1sccc12 | enzyme activity | inhibitor | – | 0.1 µM | inhibition | 13.8%
CC#CC(=O)N1CCC[C@H]1c1nc(-c2ccc(C(=O)Nc3ccccn3)cc2)c2c(N)nccn12 | enzyme activity | inhibitor | – | 1 µM | inhibition | 0%
